RGS4 inh: human RGS4 inhibition | 310,000 tested, 0.45% active | AID 463165 | HEK293 M3R/RGS4 inducible, Fluo-4 calcium flux; hits give high values; triggered by carbachol at its EC20 | B-score at 10 µM;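 active = B-score, a plate-corrected calcium signal, over three deviations above library mean, with baseline fluorescence within five deviations of library mean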;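 also: RGS4 expression induced by doxycycline in cells with stable M3 receptor; B-score is computed from the integrated fluorescence ratio over baseline after carbachol; higher B-score means a larger calcium signal and so more RGS4 inhibition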
Target sequence (P49798 whole entry, looked up): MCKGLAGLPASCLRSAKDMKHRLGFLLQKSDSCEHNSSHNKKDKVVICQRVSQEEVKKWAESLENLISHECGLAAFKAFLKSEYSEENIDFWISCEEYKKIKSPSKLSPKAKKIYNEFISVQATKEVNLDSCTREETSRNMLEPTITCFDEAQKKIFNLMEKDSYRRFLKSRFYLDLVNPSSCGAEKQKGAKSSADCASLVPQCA
MrgX1 antag: human MrgX1 receptor antagonism, primary screen; Q96LB2; B-score at 10 µM; MRGX1-HEK293 calcium flux, Fluo-4, BAM8-22 antagonism; hits give low values; 310,000 tested, 1.3% active;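 active = calcium-response B-score plate-corrected more than 3 library SD below zero, starting fluorescence within 5 deviations, no agonist response on first addition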;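 also: peak minus trough fluorescence over baseline after final BAM8-22 challenge near maximal dose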
Target sequence (Q96LB2 whole entry, looked up): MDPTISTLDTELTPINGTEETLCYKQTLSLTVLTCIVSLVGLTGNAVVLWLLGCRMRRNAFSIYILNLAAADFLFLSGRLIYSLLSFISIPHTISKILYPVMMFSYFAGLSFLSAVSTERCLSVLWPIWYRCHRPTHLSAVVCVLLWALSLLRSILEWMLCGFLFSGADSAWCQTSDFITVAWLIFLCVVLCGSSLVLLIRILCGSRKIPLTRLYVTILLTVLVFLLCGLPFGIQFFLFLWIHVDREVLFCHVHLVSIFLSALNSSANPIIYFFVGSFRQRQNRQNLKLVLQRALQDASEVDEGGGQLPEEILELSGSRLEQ
MrgX1 PAM: allosterically activates human MrgX1 receptor signaling | Q96LB2 | MrgX1-HEK293, Fluo-4 calcium flux, FDSS; hits give high values | B-score at 10 µM | 310,000 tested, 0.63% active | AID 588675;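 active = plate-corrected calcium response at least 3 library SD above typical, normal starting fluorescence, not activating the receptor alone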;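 also: compound read alongside a low EC10 to EC30 dose of BAM8-22 agonist; peak minus trough fluorescence over baseline measured at the second addition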
RGS4 act: potentiators or activators of RGS4. HEK293 M3R/inducible RGS4, carbachol calcium flux Fluo4; hits give low values. B-score at 10 µM. 310,000 tested, 0.92% active. AID 463111;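 active = B-score of the integrated calcium signal more than 4 SD below the library mean, with starting fluorescence not abnormally high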;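 also: negative B-score means reduced calcium response which marks RGS4 activation or potentiation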
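Assay system: HEK293 FlpIn-TREx cells, stable M3R, doxycycline-inducible RGS4 / Probe or stimulus: carbachol, ECmax concentration / Times: overnight RGS4 induction, 30 min dye load 37 °C, 20 min compound RT / Signal: kinetic calcium fluorescence imaging with Fluo4-AM dye, 2 µM / Measure: Agonist-evoked peak-minus-minimum fluorescence over baseline, integrated ratio, B score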
MrgX1 ag: agonists of human MrgX1 receptor | MrgX1-HEK293 cells, Fluo-4 calcium fluorescence, agonist mode; hits give high values | B-score at 10 µM | 310,000 tested, 0.44% active;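 active = calcium response B-score plate-corrected fluorescence ratio at least 3 library SD, with starting fluorescence B-score inside 5 SD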
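Material – MrgX1-expressing HEK293 cells · Input – 15,000 cells seeded per well · Dosing – compound as first of three additions · Times – overnight seeding, then 1 h dark dye loading · Measured by – kinetic Fluo-4 NW fluorescence of intracellular calcium · Read-out – B-scored fluorescence response ratio · Benchmarks – positive and negative control wells on each plate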
The depositor's hits bear a star; i = inactive; . = not tested or not shown. In the library only some 3.5% were active in any assay of this set; here they are far more common.

SMILES	RGS4 inh	MrgX1 antag	MrgX1 PAM	RGS4 act	MrgX1 ag
CN(Cc1ccccc1)S(=O)(=O)c1ccc(S(=O)(=O)N(Cc2ccc(F)cc2)C2CCCC2)cc1	i	-4.56*	i	i	i
COc1ccc(C2Nc3ccccc3C(=O)N2c2ccc(C)cc2)cc1Cn1nnc2ccccc21 (stereo not drawn)	i	i	23.1*	i	i
Cc1c(C(=O)OC(C)C(C)C[N+](C)(C)C)oc2ccccc12 (stereo not drawn)	i	i	i	-8.37*	i
CCN(CC)c1ccc(/C=C(/C#N)c2nc3ccc(C)cc3[nH]2)c(OC(C)C)c1	i	i	i	i	40.5*
COC(=O)C(C)Sc1nc2c(c(=O)n(C)c(=O)n2C)n1CCC(C)C (stereo not drawn)	i	i	i	i	i
COc1cc(/C=N/Nc2ccc(C(F)(F)F)cn2)ccc1O	i	i	7.51*	i	i
CN1C(=O)/C(=C/c2ccccc2OCc2ccccc2)NC1=S	i	i	i	i	i
O=C1c2ccccc2C(=O)C1c1ccc(Cl)cc1	i	-6.48*	i	i	i
CCN(CC)c1ccc(/C=N/NC(=O)c2ccoc2C)c(O)c1	i	i	i	i	i
COC(=O)c1ccc(-c2noc(CN(Cc3nccn3C)C(C)C)n2)cc1	i	i	i	-7.52*	i
COCCN1C(=O)N[C@@H](c2cccc(C(F)(F)F)c2)[C@H](C(=O)OC)[C@H]1C	i	i	i	i	i
C=CCn1c(SCC(=O)c2ccc(Br)cc2)nnc1C(CC(C)C)NC(=O)c1cccs1 (stereo not drawn)	i	-6.08*	i	i	i
O=C(NNS(=O)(=O)c1ccc(F)cc1)C1CCN(Cc2cccc(F)c2)CC1	i	i	i	-7.28*	i
O=C(COC(=O)C12CC3CC(CC(C3)C1)C2)Nc1ccc([N+](=O)[O-])cc1Cl	i	-6.64*	i	i	i
COc1ccc2c(c1)C=C(CN1CCN(C3CCCC3)C(CCO)C1)CO2 (stereo not drawn)	i	i	i	-6.98*	i
Cc1ccc(S(=O)(=O)N2[C@@H](c3ccccc3)C(C(=O)O)=CC[C@H]2c2ccc3c(c2)OCO3)cc1	.	i	10*	.	i
CCOC(=O)C1CCN(C(=O)C2CCN(c3nc4ccc(OC)cc4s3)CC2)CC1	i	-5.47*	i	i	i
N#C/C(=C\c1ccc2c(c1)OCCO2)C(=O)Nc1nccs1	i	i	i	i	52.1*
COc1ccc(C(=O)N/N=C(\C)CC(=O)NC2CCCCC2)c(OC)c1	i	i	i	i	i
CS(=O)(=O)N(CC(=O)NC1CCCC1)Cc1ccc(Cl)cc1	i	i	i	i	i
Cc1ccc(C(=O)NNC(=O)c2ccc(SCC3CCCO3)c([N+](=O)[O-])c2)cc1 (stereo not drawn)	i	-6.68*	i	i	i
CN1C(=O)/C(=C/c2ccccc2OCc2ccc(F)cc2)N(C)C1=S	i	-5.23*	i	-9.61*	i
Cc1ccsc1CNS(=O)(=O)c1ccc(F)cc1	i	i	i	i	i
CCOC(=O)c1ccccc1OCc1cc(/C=N/NC(=O)c2cccnc2)ccc1OC	i	i	i	-7.91*	i
COc1ccc(NC(=O)c2cc(-c3cccc(OC)c3)on2)cc1	i	i	i	i	i
SMILES	RGS4 inh	MrgX1 antag	MrgX1 PAM	RGS4 act	MrgX1 ag
Cc1cccn2c(=O)c3cc(C(=O)NC4CCCC4)c(=N)n(CCc4ccccc4)c3nc12	i	i	i	-8.07*	i
Oc1ccc(C2C=C(c3ccc(F)cc3)Nc3ncnn32)cc1 (stereo not drawn)	i	.	.	i	.
O=C(O)c1cccc(-c2ccc(/C=N/Nc3ccc([N+](=O)[O-])cc3)o2)c1	i	-7*	i	i	i
O=C(COc1ccccc1)NNC(=S)NC(=O)c1ccc(Cl)cc1Cl	i	i	i	i	98*
CCNC(=O)NC1c2ccccc2CSc2ccccc21 (stereo not drawn)	i	i	i	i	i
O=C(Nc1ccc(CN2CCOCC2)cc1)c1cc2ccccc2o1	i	i	i	i	i
COC(=O)c1ccc(NC(=O)N(c2ccccc2)c2ccccc2)cc1	i	i	i	i	i
Cc1nc2cc(Nc3ccncc3)ccc2s1	i	i	i	i	i
Cc1ccc(C2C=C(c3ccccc3)Nc3ncnn32)cc1 (stereo not drawn)	i	i	7.81*	i	i
COc1ccccc1Oc1ccc(S(=O)(=O)N2CCCC2)cc1	i	-6.15*	i	i	i
CCc1ccccc1N(CC(=O)N1CCN(c2ccccc2)CC1)S(C)(=O)=O	i	i	i	i	i
COc1c(S(=O)(=O)n2nc(C)cc2C)ccc(Cl)c1Cl	i	i	i	i	i
Cc1ccccc1/C(N)=N/O	i	i	i	i	i
CC(C)=CCN1CCN(Cc2ccc(Sc3nncn3C)o2)CC1CCO (stereo not drawn)	i	i	i	i	i
CN(CC(=O)Nc1cccc(F)c1)C(=O)c1cccc(S(=O)(=O)N2CC3(C)CC2CC(C)(C)C3)c1 (stereo not drawn)	i	i	i	i	i
CCN(CC(=O)Nc1c(F)cccc1F)C(=O)COc1ccc2c(c1)CCC2	i	i	i	i	i
CCCCN(CCCC)C(=O)C1CC=CCC1C(=O)O (stereo not drawn)	i	-5.94*	i	i	i
C=CCN(CC=C)C(=O)c1ccc(OC2CCN(C(C)=O)CC2)c(OC)c1	i	i	i	i	i
O=C(NCCCN1CCOCC1)c1cc(-c2ccc(Cl)s2)nc2ccccc12	i	-7.39*	i	i	i
CC(C(=O)NCc1ccco1)c1ccc([N+](=O)[O-])cc1 (stereo not drawn)	i	-4.52*	i	i	i
C/C(=N\NC(=S)NCc1ccccc1)c1ccco1	i	i	8.15*	i	i
CCNc1nc(NCC)nc(SCCOC(=O)Nc2ccccc2)n1	i	i	7.69*	i	i

High-throughput results: PubChem, Johns Hopkins Ion Channel Center
